Results reported in paper PMC4079331 (Journal of Medicinal Chemistry, 2014).

Assays:
[1] = Phase I metabolism in human microsomes; format: in vitro ADME; conditions: 1 h incubation, 100 μM, NADPH
Outline: (§1)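 Mouse or human microsomes (5 mg/mL protein final) in 0.1 M sodium phosphate pH 7.4 with 100 μM test compound (DMSO <1%), preincubated 5 min at 37 °C. Started with 1 mM NADPH and run 60 min at 37 °C. Stopped with MeOH and centrifuged; supernatant analysed by LCMS. Controls: zero time, no NADPH, boiled microsomes, and 7-ethoxycoumarin as CYP substrate.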

[2] = Phase I metabolism in mouse microsomes; format: in vitro ADME; conditions: 1 h incubation, 100 μM, NADPH
Outline: as §1

[3] = system: KB nasopharyngeal tumor cells; conditions: in vitro cultured cells; from the literature, reference not given; cited from earlier work
[4] = Nonspecific protein binding, from recovery out of plasma and serum; format: in vitro ADME; conditions: result in words
Outline: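 Test compound at 50 μM final (1% DMSO) in pooled female BALB/c mouse plasma or serum, or in human AB serum, incubated at 37 °C with gentle agitation. Aliquots taken at 0, 0.5, 1, 2, 8, 18 and 24 h were precipitated with CH3CN and centrifuged at 3000g for 10 min; supernatants were quantified by LCMS. Run in triplicate.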

CLL = conditions: read-out: EC50 against CLL; p53-independent activity; cited from earlier work
[5] = Phase II glucuronidation in human S9 fractions; format: in vitro ADME
[6] = Phase II glucuronidation in mouse S9 fractions; format: in vitro ADME
CLL patient cells = assay: In vitro activity against CLL patient cells, summary statements over cell lines; format: cell-based, human; conditions: for in vitro activity against CLL patient cells: result in words
Outline: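 Primary CLL cells from consented patients, cultured in RPMI with 10% FBS and test compound at designated concentrations for 48 h (37 °C, 5% CO2). Viability is the DiOC6+/PI− fraction relative to untreated or vehicle control. EC50 and SE come from dose–response curves.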

[7] = Stability in mouse plasma; format: in vitro ADME; conditions: female, BALB/c, mouse plasma (pooled)
Outline: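 Test compound at 50 μM final (1% DMSO) in pooled plasma from female BALB/c mice or human AB serum. Incubated at 37 °C with gentle agitation. Samples taken at 0, 0.5, 1, 2, 8, 18 and 24 h. Proteins precipitated with CH3CN, vortexed and centrifuged (3000g, 10 min, room temperature); supernatant analysed by LCMS. Run in triplicate.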

[8] = system: CLL2 (CLL patient cell line); assay: In vitro cytotoxicity against primary CLL patient cells CLL2; format: cell-based, human; conditions: for EC50: read-out: antitumor EC50 CLL2, Table 3, SE ±0.01 μM
[9] = system: JVM-2 (ATCC leukemia cell line); assay: In vitro cytotoxicity against JVM-2; format: cell-based; conditions: read-out: antitumor EC50 JVM-2; Table 3; SE ±0.01 μM
[10] = system: CLL1 (CLL patient cell line); assay: In vitro cytotoxicity against primary CLL patient cells CLL1; format: cell-based, human; conditions: read-out: antitumor EC50 CLL1; Table 3; SE ±0.01 μM
HeLa cell line = assay: HeLa cell viability by the MTT method; format: cell-based; conditions: read-out: antitumor EC50 HeLa; Table 3; SE ±0.01 μM

**Q.** For `CN1C(=O)N[C@H]2[C@@H]3NC(=O)c4ccc(Br)n4[C@@H]3C[C@]21O` [1a, (−)-Agelastatin A], which “metabolism by cytochrome P450 enzymes, recovery from supernatant (LCMS)” value (“metabolism by cytochrome P450 enzymes” below) [1] is on record?
**A.** quantitative recovery

**Q.** And the “metabolism by cytochrome P450 enzymes” value [2]?
**A.** quantitative recovery

**Q.** And the “IC50, growth of KB nasopharyngeal tumor cells” value [3]?
**A.** 0.5–1 μg mL^–1

**Q.** And the nonspecific protein binding [4]?
**A.** relatively low

**Q.** What about the EC50 (CLL) of the same molecule?
**A.** 0.06 to 0.1 µM

**Q.** What about the formation of glucuronides [5] of the same molecule?
**A.** No formation of glucoronides was detected

**Q.** And the formation of glucuronides [6]?
**A.** No formation of glucoronides was detected

**Q.** And the EC50 (CLL patient cells; read-out: EC50, CLL activity, range over the cell lines tested)?
**A.** 0.11 to 0.31 µM

**Q.** Which “in vitro activity against CLL patient cells” value (“in vitro activity” below) (CLL patient cells) does the source give for `CN1C(=O)N[C@H]2[C@@H]3NC(=O)c4ccc(Cl)n4[C@@H]3C[C@]21O` [1d, 13-Debromo-13-chloro-agelastatin A] here?
**A.** nanomolar

**Q.** Which “in vitro activity” value (CLL patient cells) does the source give for `CN1C(=O)N[C@H]2[C@@H]3NC(=O)c4cc(Cl)c(Cl)n4[C@@H]3C[C@]21O` [1e, 13-Debromo-13,14-dichloro-agelastatin A] here?
**A.** nanomolar

**Q.** For `CN1C(=O)N[C@H]2[C@@H]3NC(=O)c4ccc(I)n4[C@@H]3C[C@]21O` [1g, 13-Debromo-13-iodo-agelastatin A], which “in vitro activity” value (CLL patient cells) is on record?
**A.** nanomolar

**Q.** Which results are given for `CN1C(=O)N[C@H]2[C@@H]3NC(=O)c4ccc(C(F)(F)F)n4[C@@H]3C[C@]21O` [1j, 13-Debromo-13-trifluoromethyl-agelastatin A]?
**A.** metabolism by cytochrome P450 enzymes, recovery from supernatant (LCMS) [1]: quantitative recovery; metabolism by cytochrome P450 enzymes, recovery from supernatant (LCMS) [2]: quantitative recovery; nonspecific protein binding [4]: relatively low; recovery at 24 h, 50 μM [7]: 65 to 90%; in vitro activity against CLL patient cells (CLL patient cells): nanomolar

**Q.** For `CN1C(=O)N[C@H]2[C@@H]3NC(=O)c4ccc(C#N)n4[C@@H]3C[C@]21O` [1n, 13-Debromo-13-cyano-agelastatin A], which “in vitro activity” value (CLL patient cells) is on record?
**A.** nanomolar

**Q.** With `CN1C(=O)N[C@H]2[C@@H]3NC(=O)c4cccn4[C@@H]3C[C@]21O` [1p, 13-Debromo-agelastatin A] as the molecule, how does the “loss of activity on removal of Br from C-13” value ([8]; compared with 1a) read?
**A.** 25 fold

**Q.** What about the “metabolism by cytochrome P450 enzymes” value [1] of the same molecule?
**A.** near quantitative recovery

**Q.** What about the “metabolism by cytochrome P450 enzymes” value [2] of the same molecule?
**A.** near quantitative recovery

**Q.** Which “metabolism by cytochrome P450 enzymes” value [1] does the source give for `CCOc1ccc2ccc(=O)oc2c1` [7-ethoxycoumarin, reference compound] here?
**A.** metabolized

**Q.** And the “metabolism by cytochrome P450 enzymes” value [2]?
**A.** metabolized

**Q.** For O-(2′-Methoxyethyl)-agelastatin A [4c], which EC50 [9] is on record?
**A.** 21.1 µM

**Q.** What about the EC50 [8] of the same molecule?
**A.** 9.39 µM

**Q.** Which EC50 [9] does the source give for O-Methyl-agelastatin A [4b] here?
**A.** 429 µM

**Q.** What about the EC50 [8] of the same molecule?
**A.** 28.8 µM

**Q.** What about the EC50 [10] of the same molecule?
**A.** 867 µM

**Q.** And the EC50 (HeLa cell line)?
**A.** 91.4 µM
